Screening results deposited in PubChem BioAssay by several laboratories.
MC4R barr agon: human MC4R agonism via beta-arrestin; U2OS MC4R beta-arrestin complementation, luminescence; percent of melanotan II response, DMSO zero; AID 540308; hit rate 0.98% among 360,000; P32245; activation, % at 8.9 µM;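 active = activation above a per-plate cutoff, the mean activation of sample wells on that plate plus 3 SD, cut at about 8% in these data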
EBI2 block: blocks human EBI2 receptor beta-arrestin signaling. EBI2 beta-arrestin recruitment, luminescence, 7a,25-OHC stimulated. inhibition, % at 5 µM. hit rate 0.81% among 360,000; in the data active = inhibition above about 38%;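 also: enzyme fragment complementation signal reports receptor beta-arrestin coupling in cells; 0% = agonist plus DMSO wells and 100% = wells without agonist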
HTR2A ag: activates the mouse 5-HT2A serotonin receptor. activation, % at 7.6 µM. P35363. AID 624169. CHO-K1 mHTR2A beta-arrestin complementation, luminescence; percent of 30 µM serotonin response. hit rate 0.66% among 360,000;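 active = activation above a run cutoff, the mean activation of all tested compounds plus 3 SD, cut at about 14% in these data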;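 also: 0% = plate median of compound wells and 100% = 30 µM serotonin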
MC4R antagonist: human MC4R antagonism in cAMP assay | AID 540295 | MC4R-expressing cells, MTII-stimulated cAMP, LANCE TR-FRET | hit rate 0.48% among 360,000 | inhibition, % at 6.5 µM | P32245;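 active = inhibition above its plate's cutoff, the mean of tested wells on that plate plus 3 SD, cut at about 29% in these data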;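 also: 0% = Melanotan II alone and 100% = Melanotan II plus saturating MCL0020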
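System – human MC4R-expressing U2OS cells · Also added – Melanotan II · Dosing – one concentration, 6.5 µM nominal · Timing – 30-min compound, 1-h challenge, 1-h detection, room temperature · Measured by – Eu-cAMP/anti-cAMP TR-FRET, emission 671 nm · Replicates – singlicate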
MC4R barr conf: human MC4R beta-arrestin agonism confirmation | shares compounds with MC4R barr agon | U2OS MC4R beta-arrestin recruitment, luminescence; scaled DMSO 0%, Melanotan II 100% | activation, % at 8.9 µM | hit rate 31% among 2,400;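 active = mean activation across replicates above the hit cutoff set in the earlier primary screen, cut at about 8% in these data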
MOR-DOR barr ag: activates mu-delta opioid heterodimer, MC4R agonist counter-screen; shares compounds with MC4R barr agon; U2OS PathHunter beta-arrestin, beta-gal luminescence; percent of deltorphin B response, DMSO zero; activation, % at 9.2 µM; hit rate 5.8% among 2,400; AID 602194;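 active = mean activation across replicates exceeds the hit threshold derived in the earlier primary screen, cut at about 18% in these data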;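 also: 100% = deltorphin B at 0.9 µM final and 0% = DMSO alone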
Target sequence (P35372 whole entry, looked up): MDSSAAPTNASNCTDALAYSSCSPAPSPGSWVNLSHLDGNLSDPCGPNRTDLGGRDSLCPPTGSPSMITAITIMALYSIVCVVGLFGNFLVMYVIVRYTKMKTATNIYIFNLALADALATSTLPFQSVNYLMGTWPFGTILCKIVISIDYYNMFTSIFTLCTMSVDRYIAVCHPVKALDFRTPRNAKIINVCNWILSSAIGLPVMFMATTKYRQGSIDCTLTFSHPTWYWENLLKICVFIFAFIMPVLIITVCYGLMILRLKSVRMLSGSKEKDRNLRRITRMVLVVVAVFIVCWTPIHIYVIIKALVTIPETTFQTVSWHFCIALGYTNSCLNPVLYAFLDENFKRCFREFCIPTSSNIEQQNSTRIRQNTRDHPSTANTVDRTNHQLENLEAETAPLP
Target sequence (P41143 whole entry, looked up): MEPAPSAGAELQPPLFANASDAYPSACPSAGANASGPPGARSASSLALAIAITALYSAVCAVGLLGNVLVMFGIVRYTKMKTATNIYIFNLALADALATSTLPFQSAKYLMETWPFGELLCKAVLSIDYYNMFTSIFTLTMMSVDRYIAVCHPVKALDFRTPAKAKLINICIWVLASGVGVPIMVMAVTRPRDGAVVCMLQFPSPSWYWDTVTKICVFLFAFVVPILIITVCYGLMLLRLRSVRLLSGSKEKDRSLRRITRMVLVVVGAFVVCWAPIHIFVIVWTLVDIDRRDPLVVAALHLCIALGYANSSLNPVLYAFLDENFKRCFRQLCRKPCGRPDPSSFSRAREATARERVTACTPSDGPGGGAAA
* hit, by the source's call; . = not tested or not shown; ! = not confirmed by another sample. Rows were chosen to be rich in hits. Some 2.8% of all compounds tested hit in one or more screens of this group.

SMILES	MC4R barr agon	EBI2 block	HTR2A ag	MC4R antagonist	MC4R barr conf	MOR-DOR barr ag
CCN(CCNCC(O)COc1ccccc1C(C)C)c1cccc(C)c1 (configuration not stated)	16.3*	2.6	-8.3	7.7	12.2*	11.9
CCN1CCN(Cc2ccc(NC(=O)c3ccc(C)c(NC(=O)c4c[nH]c5cc(C(F)(F)F)ccc5c4=O)c3)cc2C(F)(F)F)CC1	11.6*!	-7.6	1.4	-1.5	4.9	77.5*
CC1(C(=O)NS(=O)(=O)C2CC2)CCCN(C(=O)Cc2ccc3ccccc3c2)C1 (configuration not stated)	-1.7	1.5	3.3	4.9	.	.
CCC(C)c1ccc(OCCn2cc(/C=N/NC(=O)CSc3nnc(C)s3)c3ccccc32)cc1 (configuration not stated)	15.7*	11.3	7.3	15.9	4.8	5.3
CC(/C=C/C=C/c1ccccc1)=N/NC(=O)CNc1ccc(C)cc1	13.8*	15.9	2.7	-17.6	0.8	3.5
Cc1ccc(NC(=O)Cn2c(/C=C/c3ccccc3)nc3ccccc32)cc1C	17.0*	12.5	0.4	13.8	-1.1	.
O=C1OCCC1Sc1nc2ccccc2n1-c1ccccc1 (configuration not stated)	0.4	-3.6	1.4	22.7	.	.
Cc1ccc(OCC(=O)Nc2cccc(-c3nnc(-c4ccccc4)o3)c2)c(C)c1	35.0*	-8.1	2.6	7.5	7.5	3.6
CCOc1cc(C(=S)N2CCOCC2)ccc1OC(=O)/C=C/c1ccc(OC)c(OC)c1	11.5*	-2.4	4.4	5.6	0.1	2.1
O=C(COC(=O)c1ccccc1F)NCc1ccc2c(c1)OCO2	-1.9	-3.7	-3.8	0.3	.	.
C=CCNC(=S)N/N=C/c1ccc(-c2ccc(Cl)cc2Cl)o1	10.4*	7.8	-0.5	0.4	6.9	4.8
CC(=O)Nc1ccc(C(=O)N2CCCC(c3cc(C(=O)Nc4ccccc4)no3)C2)cc1 (configuration not stated)	-1.1	1.4	9.5	3.5	.	.
CCc1ccc(OCc2nnc(SCC(=O)N3CCN(c4ccccc4)CC3)o2)cc1	16.6*	32.8	-2.6	8.7	6.0	19.6*
COc1cccc(-c2nc(NCc3cccnc3)c3ccccc3n2)c1O	15.7*	7.6	-2.7	1.1	6.0	7.9
O=C1CSc2ccc(C(=O)Nc3cccc(S(=O)(=O)Nc4ccc(Br)cc4)c3)cc2N1	10.9*	5.4	-1.9	25.2	3.0	4.2
O=C(NCc1cccs1)c1cccc2c(-c3cccnc3)coc12	4.6	-1.0	-1.7	11.3	.	.
O=C(COC(=O)c1cc([N+](=O)[O-])ccc1Cl)NCCc1ccccc1	-2.1	-4.1	-3.5	1.8	.	.
CN(C)CCCN(C(=O)CCc1ccccc1)c1nc2c(F)cccc2s1	0.6	-10.5	-7.1	-0.6	.	.
Cc1nc2ccc(S(=O)(=O)NCC(=O)NCc3ccc(Cl)cc3)cc2s1	-0.8	6.4	-0.5	4.1	.	.
COc1ccc(-c2cc(C(=O)Nc3c(C)nn(Cc4ccccc4Cl)c3C)no2)cc1	12.6*	9.1	4.3	-3.7	10.7*	3.9
CCOc1ncccc1C(=O)Nc1cccc(-c2nc3cccnc3s2)c1	17.4*	11.3	1.2	-6.3	8.1	2.6
COC(=O)c1ccccc1NC(=O)C1CC(c2ccccc2O)=NO1 (configuration not stated)	13.8*	8.8	3.7	6.2	-1.7	3.7
COc1ccccc1CNCC(=O)Nc1ccc(C#N)cc1	-2.2	-3.0	0.4	1.1	.	.
Cc1cccc(C(C)C)c1NC(=O)COC(=O)c1cccc(S(=O)(=O)N2CCc3ccccc3C2)c1	18.2*	14.9	2.9	-6.2	8.6*	7.2
O=C(O)CSc1cc(C(F)(F)F)nc(-c2ccccn2)n1	-1.1	2.9	1.5	-3.1	.	.
CCCCCCn1c(C)nc2c(c1=O)c1nc3ccccc3nc1n2/N=C/c1ccco1	24.8*	11.3	-2.1	-1.1	0.1	2.1
OCC[C@@H]1C[C@H](O)[C@@H](O)[C@@]2(OCc3ccc4ccccc4c32)O1	.	-7.6	-1.9	.	.	.
COc1ccc(NC(=O)C(Cl)=C(Cl)Cl)cn1	-3.0	14.4	-0.1	17.9	.	.
CCCCNC(=O)C1(C)CCCCCN1Cc1cc2ccccc2o1 (configuration not stated)	-0.2	18.3	0.1	1.6	.	.
O=C(NC(=O)c1cccc(F)c1)OC[C@@H]1CCCN2CCCC[C@H]12	0.0	-2.6	1.0	1.3	.	.
